In PMC7262549 (Biochemistry and Biophysics Reports, 2020):
Like-named read-outs stand apart in the source and are kept apart here.

Experiments:
Conditions in all cases: 4 mM MgSO4
Dkum (wt) [1] = system: Dkum (wt)
Pmat (wt) [2] = test: luminometry, peak light intensity, Michaelis-Menten fit; assay type: biochemical, Pyrocoelia matsumurai kumejimensis
Dkum (wt) [3] = test: as above; assay type: biochemical, Drilaster kumejimensis
MALuci2 (wt) = test: luminometry, peak light intensity, Michaelis-Menten fit; assay type: biochemical, Luciola sp.
Procedure, shortened: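 Wild-type luciferase coding sequence from lantern cDNA, expressed from pRSET-B in E. coli JM109(DE3) and Ni-NTA purified. Luciferin Km: 50 μg/mL partially purified enzyme, luciferin 0.6–640 μM. ATP Km: 50 μg/mL purified enzyme, ATP 5–1920 μM. Light emission recorded 10 s at 0.02 s gating on a luminometer. Rate taken as peak intensity; Km from least-squares Michaelis–Menten fit.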

Sfla (wt) [4] = system: Sfla (wt)
Psag (wt) [5] = system: Psag (wt)
Psag (wt) [6] = test: luminometry, peak light intensity, Michaelis-Menten fit; assay type: biochemical, Pristolycus sagulatus
Pmat (wt) [7] = system: Pmat (wt)
Sfla (wt) [8] = test: luminometry, peak light intensity, Michaelis-Menten fit; assay type: biochemical, Stenocladius flavipennis
[9] = read-out: Km (luciferin μM), 50 mM Tris-HCl pH 8.0, 2 mM ATP
[10] = read-out: Km (ATP μM), 50 mM Tris-HCl pH 8.0, 1 mM luciferin

## O=C(O)[C@H]1CSC(c2nc3ccc(O)cc3s2)=N1 [D-luciferin]
Dkum (wt) [1]; [9]
  Km: 19.4 µM
Pmat (wt) [2]; [9]
  Km: 14.2 µM
Dkum (wt) [3]; [9]
  Km: 60.1 µM
MALuci2 (wt); [9]
  Km: 4.25 µM
Sfla (wt) [4]; [9]
  Km: 6.6 µM
Psag (wt) [5]; [9]
  Km: 222 µM
Psag (wt) [6]; [9]
  Km: 4.9 µM
Pmat (wt) [7]; [9]
  Km: 62.2 µM
Sfla (wt) [8]; [9]
  Km: 16.6 µM

## Nc1ncnc2c1ncn2[C@@H]1O[C@H](COP(=O)(O)OP(=O)(O)OP(=O)(O)O)[C@@H](O)[C@H]1O [ATP]
Dkum (wt) [1]; [10]
  Km: 26.8 µM
Pmat (wt) [2]; [10]
  Km: 104 µM
Dkum (wt) [3]; [10]
  Km: 127 µM
MALuci2 (wt); [10]
  Km: 188 µM
Sfla (wt) [4]; [10]
  Km: 9 µM
Psag (wt) [5]; [10]
  Km: 282 µM
Psag (wt) [6]; [10]
  Km: 194 µM
Pmat (wt) [7]; [10]
  Km: 98.1 µM
Sfla (wt) [8]; [10]
  Km: 21.5 µM
